Screens deposited in PubChem BioAssay by several laboratories.
Diaphorase inh: diaphorase inhibitors and chemical oxidizers, primary screen, counter-screen for diaphorase-coupled primary assays, biochemical, uHTS, resorufin fluorescence; diaphorase resazurin-to-resorufin fluorescence, NADH, 16 min; bacterial (C. kluyveri) enzyme, not human; inhibition, % at 20 µM; 190,000 tested, 0.69% active;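 active = primary screen inhibition at 20 µM above a set limit, cut at about 50% in these data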
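System: Bacterial diaphorase enzyme (C. kluyveri) | Incubation: 16-min room-temperature incubation before reading | Benchmarks: No-NADH positive control and DMSO neutral control | Measured by: Resorufin fluorescence 544/590 nm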
L major viab: Leishmania major promastigote growth inhibition, primary screen; Leishmania major promastigotes, resazurin fluorescence viability; inhibition, % at 10 µM; 200,000 tested, 9% active; AID 1063, 2008; in the data active = inhibition above about 50%;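 note: promastigotes grown with compound for 44 hours at 28 °C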
ROMK mod: ROMK potassium channel modulators, primary screen, cell-based, thallium flux, MLSMR library. ATP-sensitive inward rectifier potassium channel 1 (Homo sapiens), P48048. B-score at 10 µM. Tet-inducible ROMK, thallium flux fluorescence; actives lie on both sides. 130,000 tested, 2% active;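 active = signal ratio slope over the read window, or its plate-corrected B-score, at least 3 SD from the plate mean, either direction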;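 note: B-score of the F/F0 ratio slope over 7 to 12 s after thallium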
KCC2 mod: KCC2 cotransporter modulators, thallium flux, primary screen, cell-based, HEK293 KCC2, FluoZin-2 fluorescence, MLSMR | KCC2 cells, thallium flux FluoZin-2 fluorescence | B-score of Tl+ flux slope (higher = more flux/activation; lower = inhibition) at 10 µM | 190,000 tested, 2.2% active;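 active = thallium flux slope and its plate-corrected score both differing from the plate sample mean at a set confidence after two filtering rounds, in either direction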;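 note: slope of fluorescence scaled to starting intensity during 10 to 20 s after thallium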
Target sequence (Q9H2X9 whole entry, looked up): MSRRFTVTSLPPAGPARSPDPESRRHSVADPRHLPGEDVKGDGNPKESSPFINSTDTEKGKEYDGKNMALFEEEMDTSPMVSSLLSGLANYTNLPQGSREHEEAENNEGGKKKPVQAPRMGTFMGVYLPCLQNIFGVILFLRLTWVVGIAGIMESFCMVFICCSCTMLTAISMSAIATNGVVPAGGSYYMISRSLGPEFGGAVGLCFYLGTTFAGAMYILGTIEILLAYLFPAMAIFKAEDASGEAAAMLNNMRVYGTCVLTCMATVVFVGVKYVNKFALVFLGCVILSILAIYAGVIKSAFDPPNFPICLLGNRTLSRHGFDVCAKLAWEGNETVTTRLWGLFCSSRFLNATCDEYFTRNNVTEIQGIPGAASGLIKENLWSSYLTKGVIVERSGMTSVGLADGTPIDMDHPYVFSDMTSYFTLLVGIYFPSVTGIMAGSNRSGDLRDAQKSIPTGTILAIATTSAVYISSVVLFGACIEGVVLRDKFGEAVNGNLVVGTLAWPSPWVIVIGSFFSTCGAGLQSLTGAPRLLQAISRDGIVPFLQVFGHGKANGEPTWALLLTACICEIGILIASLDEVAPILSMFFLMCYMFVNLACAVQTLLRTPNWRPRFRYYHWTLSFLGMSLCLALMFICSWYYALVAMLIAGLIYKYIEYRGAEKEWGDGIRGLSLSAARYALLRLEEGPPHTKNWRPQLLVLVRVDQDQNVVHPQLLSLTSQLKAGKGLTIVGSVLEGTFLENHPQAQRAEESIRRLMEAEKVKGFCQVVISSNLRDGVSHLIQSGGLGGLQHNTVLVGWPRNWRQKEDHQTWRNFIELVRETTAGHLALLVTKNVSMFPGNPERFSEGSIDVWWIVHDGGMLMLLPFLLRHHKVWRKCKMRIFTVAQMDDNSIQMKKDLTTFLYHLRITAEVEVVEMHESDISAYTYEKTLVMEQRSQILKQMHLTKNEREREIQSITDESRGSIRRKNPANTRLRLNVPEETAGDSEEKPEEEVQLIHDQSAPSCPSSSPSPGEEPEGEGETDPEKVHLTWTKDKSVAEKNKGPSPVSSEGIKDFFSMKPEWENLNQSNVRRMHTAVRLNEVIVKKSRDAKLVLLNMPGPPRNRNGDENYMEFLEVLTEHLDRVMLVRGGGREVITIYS
WT yeast gro inh: growth inhibition of WT strain, primary screen, mitochondrial fusion inhibitor project, WT and mutant strains, chemical genetic. mitochondrial fusion phenotypic screen. inhibition, % at 10 µM. 190,000 tested, 2.1% active. AID 1362, 2008; in the data active = inhibition above about 58%; tested in S. cerevisiae
Diaphorase act: compounds boosting diaphorase resazurin reduction – biochemical, uHTS, resorufin fluorescence, counter-screen for diaphorase-coupled primary assays, primary screen. AID 1229, 2008. activation factor at 20 µM. 190,000 tested, 0.005% active. Diaphorase/resazurin coupled assay, 16 min; active compounds read high; 1 = vehicle wells, 0 = NADH-free wells;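 active = diaphorase activity raised at least twofold by the compound at 20 µM; inactive = activation factor below 2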
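Measured by – red resorufin fluorescence at 544/590 nm excitation/emission · Test system – Clostridium kluyveri diaphorase, purified enzyme · Incubation – reaction time 16 min, room temperature · Buffer or medium – 50 mM HEPES pH 7.4 with 4.542 mM MgCl2, 0.005% Tween 20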
KCC2 secondary: KCC2 modulators in sodium-free buffer, confirmation, cell-based, HEK293 KCC2, thallium flux, secondary assay; AID 1713, 2009; 3,700 tested, 15% active; normalised thallium flux (F/F0 slope) at 10 µM; shares compounds with KCC2 mod; FluoZin2 fluorescence; active compounds read high;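 active = thallium flux slope above the same plate's solvent-only control mean plus 3 SD; inconclusive = the two replicate wells disagree; inactive = no significant difference from solvent-only control wells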
KCC2 bumet counter: thallium flux persisting under bumetanide in KCC2 cells, confirmation, counter-screen for KCC2 modulator project, cell-based, HEK293 KCC2, FluoZin2, secondary assay 3. HEK293-KCC2 + bumetanide/ouabain; active compounds read high. AID 1714, 2009. shares compounds with KCC2 mod. 3,700 tested, 49% active. normalized thallium flux at 10 µM;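 active = thallium entry rate above the same plate's blocked-transporter control wells by more than 3 SD; inconclusive = the two repeat wells disagree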;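 note: raw slope of fluorescence over initial fluorescence between 10 and 20 s after thallium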
KCC2 sec2: KCC2 modulators without ouabain present, confirmation, cell-based, HEK293 KCC2, thallium flux, FluoZin2, secondary assay 2; shares compounds with KCC2 mod; thallium flux FluoZin2 fluorescence; actives lie on both sides; F/F0 rise rate, 10–20 s post-thallium; normalized thallium flux at 10 µM; 3,700 tested, 23% active; AID 1715, 2009;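 active = thallium flux slope more than 3 SD above or below the plate's solvent-only control mean, mostly below; inconclusive = the two repeat wells disagreed; inactive = no significant shift from solvent-only controls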
HEK293 Tl flux: thallium flux modulation in parental HEK cells, confirmation, counter-screen for KCC2 modulator project, cell-based, counterscreen 1; shares compounds with KCC2 mod; HEK293 parental cells, thallium flux FluoZin2, ouabain; baseline-ratio fluorescence slope, 10–20 s after thallium; thallium flux rate (normalised fluorescence) at 10 µM; 3,700 tested, 46% active;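 active = thallium flux rate significantly above the same plate's solvent-only control wells, beyond their mean plus 3 SD; inconclusive = the two replicate wells gave conflicting results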
KCC2 ouabain: KCC2 inhibitors and activators, ouabain retest, confirmation, HEK-KCC2 cells; raw Tl+ flux slope (below DMSO = inhibition, above = activation) at 10 µM; 3,700 tested, 48% active; AID 1717, 2009; shares compounds with KCC2 mod; HEK293-KCC2, thallium flux FluoZin2 fluorescence; bidirectional: low = inhibitor, high = activator;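 active = thallium flux slope beyond 3 SD from same-plate DMSO control mean in most replicates, usually higher, sometimes lower; inconclusive = repeat tests gave conflicting results; inactive = no significant difference from controls in most replicates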;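 note: slope of initial-normalized fluorescence between seconds 10 and 20 after thallium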
HEK293 Tl flux2: native HEK Tl+ uptake effects, second counter-screen – HEK cells, counterscreen 2, counter-screen for KCC2 modulator project, confirmation. shares compounds with KCC2 mod. HEK293 parental, thallium flux FluoZin-2 fluorescence slope. thallium flux slope at 10 µM. 3,700 tested, 33% active. AID 1718, 2009;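 active = thallium flux slope above the same plate's solvent-control mean plus 3 SD in both duplicate wells; inconclusive = duplicate wells that disagreed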;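 note: run without ouabain in cells lacking the KCC2 cotransporter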
Large screens that a line does not name were inactive (follow-up assays come after a bar, where shown). A selection: hits, their analogues and other compounds. The true share with any hit is near 12%.

Nc1nc2c([N+](=O)[O-])cccc2s1	none
CC(=O)OCC(=O)Nc1ccc([N+](=O)[O-])cc1Cl	none
C/C(N)=C(/C#N)C(=O)CSc1nc2cc(Cl)ccc2s1	none (no result: KCC2 mod)
O=S(=O)(c1ccccc1F)N1CCN(Cc2nc3ccccc3[nH]2)CC1	none
COc1ccc(S(=O)(=O)Nc2ccccc2C(=O)Nc2nc(-c3ccc(F)cc3)cs2)cc1OC	L major viab 53, KCC2 mod -6.2, WT yeast gro inh 59 | KCC2 secondary 0.006 | KCC2 bumet counter inactive | KCC2 sec2 inactive | HEK293 Tl flux inconclusive | KCC2 ouabain 0.012 | HEK293 Tl flux2 inactive
Cc1ccc(-c2ccc(S(=O)(=O)NCC3CCCO3)cc2)cc1 (centres undefined)	KCC2 mod -4.89 | KCC2 secondary inactive | KCC2 bumet counter inactive | KCC2 sec2 0.0265 | HEK293 Tl flux inactive | KCC2 ouabain inconclusive | HEK293 Tl flux2 inactive
O=C(Nc1ccc(N2CCOCC2)cc1)c1cccc(S(=O)(=O)N2CCC(Cc3ccccc3)CC2)c1	none (no result: ROMK mod)
C=CCNC(=S)Nc1sc2c(c1C(N)=O)CCCC2	KCC2 mod 8.3 (no result: Diaphorase inh, L major viab, ROMK mod, WT yeast gro inh, Diaphorase act) | KCC2 secondary inactive | KCC2 bumet counter 0.014 | KCC2 sec2 inactive | HEK293 Tl flux 0.012 | KCC2 ouabain 0.028 | HEK293 Tl flux2 0.011
CC(C)Nc1nc(Cl)nc(NCCOc2ccccc2)n1	none (no result: ROMK mod)
CC(C)Cn1c(SCc2nnc(-c3cccs3)o2)nc(O)cc1=O	none
C=CCN1CCc2c(cc(O)c(O)c2Cl)C(c2ccccc2)C1 (centres undefined)	KCC2 mod -3 (no result: Diaphorase inh, L major viab, ROMK mod, WT yeast gro inh, Diaphorase act) | KCC2 secondary inactive | KCC2 bumet counter inactive | KCC2 sec2 inactive | HEK293 Tl flux inactive | KCC2 ouabain inactive | HEK293 Tl flux2 inactive
Cc1nn(-c2ccc(F)cc2)c(C)c1NS(=O)(=O)c1ccc2ccccc2c1	KCC2 mod -7.15 (no result: ROMK mod) | KCC2 secondary inactive | KCC2 bumet counter inconclusive | KCC2 sec2 0.0222 | HEK293 Tl flux inactive | KCC2 ouabain inconclusive | HEK293 Tl flux2 inactive
COc1cccc(CNC(=O)Cn2cccc2)c1	KCC2 mod 9.55 | KCC2 secondary inactive | KCC2 bumet counter inactive | KCC2 sec2 inactive | HEK293 Tl flux inactive | KCC2 ouabain inactive | HEK293 Tl flux2 inactive
CN(C)c1ccc(/C=N/NC(=O)c2ccccc2)cc1	none
Cc1cc(C)n(CCC(=O)Nc2cccc(F)c2)n1	none
O=c1cc(-c2ccccc2)nc(/C=C/c2ccccc2)[nH]1	none (no result: Diaphorase inh, L major viab, WT yeast gro inh, Diaphorase act)
O=C(C1CCCN(S(=O)(=O)c2cccc3nsnc23)C1)N1CCc2ccccc21 (centres undefined)	none (no result: KCC2 mod) | KCC2 secondary inactive | KCC2 bumet counter inactive | KCC2 sec2 inactive | HEK293 Tl flux inconclusive | KCC2 ouabain inactive | HEK293 Tl flux2 inactive
CC(C)Cn1c(-c2csc3ccccc23)n[nH]c1=S	KCC2 mod 4.9 (no result: ROMK mod) | KCC2 secondary inactive | KCC2 bumet counter 0.019 | KCC2 sec2 inactive | HEK293 Tl flux 0.018 | KCC2 ouabain inconclusive | HEK293 Tl flux2 0.015
CCCn1nnnc1NCc1ccccc1OCc1cccs1	none (no result: ROMK mod)
COCCn1c(-c2ccccc2Cl)nc2c(c(=O)c3ccccc3n2C)c1=O	KCC2 mod -4.8 | KCC2 secondary inconclusive | KCC2 bumet counter inactive | KCC2 sec2 0.021 | HEK293 Tl flux 0.0058 | KCC2 ouabain 0.01 | HEK293 Tl flux2 inactive
COC(=O)c1cccc(C23CC4(C2)[C@H](CN(Cc2cccnc2)[C@@H]4c2ccccc2)C3c2ccc(C(F)(F)F)cc2)c1 (some centres undefined)	KCC2 mod -3.21 (no result: Diaphorase inh, L major viab, ROMK mod, WT yeast gro inh, Diaphorase act) | KCC2 secondary inconclusive | KCC2 bumet counter 0.0085 | KCC2 sec2 inactive | HEK293 Tl flux inactive | KCC2 ouabain inactive | HEK293 Tl flux2 inactive
CN1/C(=C/C(=O)C2CCC2)Sc2ccccc21	KCC2 mod -4.56 (no result: ROMK mod) | KCC2 secondary inactive | KCC2 bumet counter inactive | KCC2 sec2 0.0216 | HEK293 Tl flux inactive | KCC2 ouabain 0.0139 | HEK293 Tl flux2 inactive
Cc1cccc(NC(=O)CCN2CCOCC2)c1	none (no result: ROMK mod, KCC2 mod)
Cc1ccc([N+](=O)[O-])c(C(=O)N/N=C/c2cccs2)c1	KCC2 mod 4.5 (no result: Diaphorase inh, L major viab, WT yeast gro inh, Diaphorase act) | KCC2 secondary inactive | KCC2 bumet counter 0.014 | KCC2 sec2 inactive | HEK293 Tl flux 0.011 | KCC2 ouabain inactive | HEK293 Tl flux2 0.014
Cc1cccc(N(CC(=O)O)CC(=O)O)c1	none
